Laboratory results taken from ChEMBL document CHEMBL1138232, “Optimization of naphthalimide-imidazoacridone with potent antitumor activity leading to clinical candidate (HKH40A, RTA 502)” (J Med Chem, 2007).

Experiments:
HCT-116 [1] = assay: Growth inhibition of human HCT116 cells after 5 days by MTT assay; format: functional; settings: HCT-116, 120 h
In short: (§1)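 MTT assay after 5 day continuous exposure. GI50, TGI and LC50 calculated from the MTT data. Means ± SD of at least three independent experiments; coefficients of variation 10-20%. Compounds used as tri(methanesulfonate) salts.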

HT-29 [2] = assay: Growth inhibition of human HT29 cells after 5 days by MTT assay; format: functional; settings: HT-29, 120 h; for CC50: read-out: LC50 (the source's name); in short: as §1
[3] = Growth inhibition of human Hep3B cells after 5 days by MTT assay; format: functional, Hep 3B2; settings: 120 h; for CC50: read-out: LC50 (the source's name); in short: as §1
HCT-116 [4] = assay: Cell cycle arrest in HCT116 cells assessed as accumulation at G2/M phase at 50 nM after 72 hrs; format: functional, Homo sapiens
In short: (§2)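 HCT116 cells exposed to 50 nM drug for 72 h, then cell-cycle distribution analysed. Sub-G1, G1, S and G2/M fractions reported as percent of cells, with untreated control cells for comparison.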

[5] = Antitumor activity against human 10.05 cells expressing mutated p53; format: functional, cell-based
In short: (§3)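 Compounds tested as tri(methanesulfonate) salts, soluble in water and dilute buffers. Human tumour cells carrying wild-type or mutated p53 were exposed for 5 days, and viability was read by MTT assay. GI50, TGI and LC50 were calculated from the MTT data. Values are means ± SD of at least three independent experiments, with coefficients of variation of 10–20%.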

HCT-116 [6] = assay: Antitumor activity against human HCT116 cells expressing wild type p53; format: functional; settings: read-out: LC50 (the source's name); in short: as §3
RKO = assay: Antitumor activity against human RKO cells expressing wild type p53; format: functional; settings: read-out: LC50 (the source's name); in short: as §3
HCT-116 [7] = assay: Cell cycle arrest in HCT116 cells assessed as accumulation at G1 phase at 50 nM after 72 hrs; format: functional, Homo sapiens; in short: as §2
HCT-116 [8] = assay: Cell cycle arrest in HCT116 cells assessed as accumulation at Sub G1 phase at 50 nM after 72 hrs; format: functional, Homo sapiens; in short: as §2
COLO 205 = assay: Antitumor activity against human Colo205 cells expressing mutated p53; format: functional, cell-based; in short: as §3
HCT-116 [9] = assay: Cell cycle arrest in HCT116 cells assessed as accumulation at S phase at 50 nM after 72 hrs; format: functional, Homo sapiens; in short: as §2
HT-29 [10] = assay: Antitumor activity against HT29 cells expressing mutated p53; format: functional, cell-based; settings: Homo sapiens; in short: as §3
ASPC1 = assay: Antitumor activity against p53 null human ASPC1 cells; format: functional, cell-based
PC-3 = assay: Antitumor activity against PC3 cells expressing mutated p53; format: functional, cell-based; settings: Homo sapiens; in short: as §3
MIA PaCa-2 = assay: Inhibition of tumor growth in PaCa2 cells xenografted nu/nu mouse at 80 mg/kg; format: functional, Homo sapiens; settings: read-out: TGI
In short: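 PaCa-2 tumour fragments implanted on the flank of nu/nu mice, 10 per group. Intraperitoneal treatment, Q3Dx4, started 12 days post-inoculation at 80 mm3 tumour volume. Tumour growth inhibition measured.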

Row | SMILES | GI50 (HCT-116 [1]) [µM] | LC50 (HCT-116 [1]) [µM] | GI50 (HT-29 [2]) [µM] | CC50 (HT-29 [2]) [µM] | GI50 [3] [µM] | CC50 [3] [µM] | other results
1 | O=C1c2cccc3cccc(c23)C(=O)N1CCCN1CCN(CCCNc2ccc3ncn4c5ccccc5c(=O)c2c34)CC1 | 0.015 | 1 | 0.011 | 1 | 0.022 | 1 | –
2 | COc1ccc2c(c1)c(=O)c1c(NCCCN3CCN(CCCN4C(=O)c5cccc6cccc(c56)C4=O)CC3)ccc3ncn2c31 | 0.0035 | 0.07 | 0.003 | 1 | 0.0035 | 0.33 | –
3 | Nc1cc2c3c(cccc3c1)C(=O)N(CCCN1CCN(CCCNc3ccc4ncn5c6ccc(F)cc6c(=O)c3c45)CC1)C2=O | 0.0022 | 0.08 | 0.008 | 0.75 | – | – | –
4 | O=C1c2cccc3cc([N+](=O)[O-])cc(c23)C(=O)N1CCCN1CCN(CCCNc2ccc3ncn4c5ccccc5c(=O)c2c34)CC1 | 0.001 | 0.04 | 0.002 | 0.55 | 0.004 | 0.38 | Activity (HCT-116 [4]): 45%; IC50 [5]: 0.3 µM; CC50 (HCT-116 [6]): 0.04 µM; CC50 (RKO): 0.04 µM; Activity (HCT-116 [7]): 37.9%; Activity (HCT-116 [8]): 15.5%; IC50 (COLO 205): 0.5 µM; Activity (HCT-116 [9]): 1.3%; IC50 (HT-29 [10]): 0.55 µM; IC50 (ASPC1): 0.35 µM; IC50 (PC-3): > 1 µM
5 | O=C1c2cccc3cc([N+](=O)[O-])cc(c23)C(=O)N1CCCN1CCN(CCCNc2ccc3ncn4c5ccc(F)cc5c(=O)c2c34)CC1 | 0.001 | 0.04 | 0.002 | 0.6 | 0.004 | 0.4 | –
6 | Cc1ccc2c(c1)c(=O)c1c(NCCCN3CCN(CCCN4C(=O)c5cccc6cc([N+](=O)[O-])cc(c56)C4=O)CC3)ccc3ncn2c31 | 0.0035 | 0.03 | – | – | – | – | –
7 | Cc1cccc2c1c(=O)c1c(NCCCN3CCN(CCCN4C(=O)c5cccc6cc([N+](=O)[O-])cc(c56)C4=O)CC3)ccc3ncn2c31 | 0.003 | 0.03 | – | – | – | – | –
8 | O=C1c2cccc3c([N+](=O)[O-])ccc(c23)C(=O)N1CCCN1CCN(CCCNc2ccc3ncn4c5ccccc5c(=O)c2c34)CC1 | 0.0055 | > 1 | 0.015 | 1 | 0.018 | 1 | –
9 | COc1ccc2c(c1)c(=O)c1c(NCCCN3CCN(CCCN4C(=O)c5cccc6c([N+](=O)[O-])ccc(c56)C4=O)CC3)ccc3ncn2c31 | 0.003 | 0.35 | 0.004 | 1 | 0.005 | 0.8 | –
10 | Nc1ccn([C@@H]2O[C@H](CO)[C@@H](O)C2(F)F)c(=O)n1 [GEMCITABINE] | – | – | – | – | – | – | inhibition in vivo at 80 mg/kg (MIA PaCa-2): 85.3%
